Test results taken from ChEMBL document CHEMBL1131051, “Novel combretastatin analogues effective against murine solid tumors: design and structure-activity relationships” (J Med Chem, 1998).

Experiments:
[1] = system: Colon 26; experiment: Growth inhibition of colon 26 adenocarcinoma cells by 50 %.; type: functional, cell-based; details: Mus musculus
Summary of the method: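 Murine Colon 26 adenocarcinoma cells were kept in RPMI-1640 with 10% FBS. Cells were seeded at 1×10^5 cells/ml in 96-well plates and held 24 h at 37 °C in CO2. They were then exposed to a range of compound concentrations for 48 h, and viable cells were counted by MTT dye reduction. IC50 is the mean of three independent assays.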

[2] = molecular target: Tubulin (Bos taurus, UniProt Q6B856+Q862L2+Q862F3); experiment: Inhibitory activity against tubulin polymerization; type: protein assay
Summary of the method: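 Tubulin polymerization was started with GTP. It was followed turbidimetrically at 350 nm at 37 °C, and extent was read after 20 min incubation. IC50 was determined graphically, averaging three independent assays.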

[3] = system: Colon 26; experiment: (§1) Antitumor activity at dose 40 mg/kg in colon26 cells; type: functional, Mus musculus
Summary of the method: (§2)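 Tumor fragments (5 mg) implanted sc on day 0: Colon 26 into CD2F1 mice, Colon 38 or 3LL into BD2F1 mice, HCT-15 into ICR nu/nu mice. Dosing iv on days 7, 11 and 15. On day 21, two caliper diameters were measured; tumor weight = length × width²/2. IR (%) = (1 − T/C) × 100, from mean treated versus control tumor weights.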

[4] = system: Colon 26; experiment: Antitumor activity at dose 5 mg/kg in murine colon26 cells; type: functional, Mus musculus
[5] = system: Colon 26; experiment: Antitumor activity at dose 160 mg/kg in murine colon26 cells; type: functional, Mus musculus
[6] = system: Colon 26; experiment: Antitumor activity at dose 10 mg/kg in murine colon26 cells; type: functional, Mus musculus; summary of the method: as §2
[7] = system: Lewis lung carcinoma cell line; experiment: Antitumor activity at dose 40 mg/kg in Lewis lung carcinoma cells (3LL) cells; type: functional, Mus musculus; summary of the method: as §2
[8] = system: HCT-15; experiment: Antitumor activity at dose 10 mg/kg in HCT-15 cells; type: functional, Mus musculus; summary of the method: as §2
[9] = system: MC-38; experiment: Antitumor activity at dose 10 mg/kg in Murine colon38 cells; type: functional, Mus musculus; summary of the method: as §2
[10] = system: HCT-15; experiment: Antitumor activity at dose 40 mg/kg in HCT-15 cells; type: functional, Mus musculus; summary of the method: as §2
[11] = as §1; type: functional, Mus musculus; summary of the method: as §2
[12] = system: MC-38; experiment: Antitumor activity at dose 10 mg/kg in colon38 cells; type: functional, Mus musculus; summary of the method: as §2

Row | SMILES | IC50 [2] | IC50 [1] | further results
1 | COc1ccc(/C=C(/C#N)c2ccccc2)cc1N | 8000 nM | 36 nM | –
2 | COc1cc(/C=C\c2ccc(C)c(N)c2)cc(OC)c1OC.Cl | – | – | IR [3]: 62%
3 | COc1ccc(CC(C#N)c2cc(OC)c(OC)c(OC)c2)cn1 (stereo unspecified) | > 20000 nM | > 3000 nM | –
4 | COc1ccc(/C=C(/CO)c2cc(OC)c(OC)c(OC)c2)cc1 | > 20000 nM | 363 nM | –
5 | COc1ccc(/C=C(\C#N)c2cc(OC)c(OC)c(OC)c2)cc1N | > 20000 nM | 12.6 nM | –
6 | COc1ccc(/C=C(/C#N)c2cc(OC)c(OC)c(OC)c2)cc1O | 5000 nM | 23.5 nM | –
7 | COc1cc(/C(C#N)=C\c2ccc(C)c(N)c2)cc(OC)c1OC.Cl | – | – | IR [4]: 11%
8 | COc1cc(/C(C#N)=C\c2ccc(Cl)c(N)c2)cc(OC)c1OC.Cl | – | – | IR [4]: -23%
9 | COc1ccc(/C=C(/C=O)c2cc(OC)c(OC)c(OC)c2)cc1 | 4000 nM | 213 nM | –
10 | COc1ccc(/C=C\c2cc(OC)c(OC)c(OC)c2)cc1O [COMBRETASTATIN A4] | – | 18 nM | IR [5]: 31%
11 | COc1ccc(/C=C(/C#N)c2cc(OC)c(OC)c(OC)c2)cc1N.Cl | – | – | IR [6]: 77%; IR [7]: 59%; IR [8]: 28%; IR [9]: 75%
12 | COc1ccc(/C(=C\c2cc(OC)c(OC)c(OC)c2)C(N)=O)cc1N | – | 223 nM | –
13 | COc1ccc(/C=C(/CN)c2cc(OC)c(OC)c(OC)c2)cc1 | > 20000 nM | > 3000 nM | –
14 | COc1ccc(CC(C#N)c2cc(OC)c(OC)c(OC)c2)cc1N (stereo unspecified) | 7000 nM | 22.5 nM | –
15 | COc1cc(/C=C\c2ccc(Cl)c(N)c2)cc(OC)c1OC | 3000 nM | 68.9 nM | –
16 | COc1cc(/C=C\c2ccc(C)c(N)c2)cc(OC)c1OC | 4000 nM | 43.5 nM | –
17 | COc1ccc(/C=C(/C[N+](C)(C)C)c2cc(OC)c(OC)c(OC)c2)cc1.[I-] | > 20000 nM | > 3000 nM | –
18 | COc1ccc(/C(C#N)=C\c2ccc(OC)c(N)c2)cc1 | 9000 nM | 1430 nM | –
19 | COc1ccc(/C=C(/C#N)c2cc(OC)c(OC)c(OC)c2)cc1N | 10000 nM | 5.9 nM | –
20 | COc1ccc(/C=C\c2cc(OC)c(OC)c(OC)c2)cc1N.Cl | – | – | IR [10]: 53%; IR [7]: 65%; IR [3]: 69%; IR [11]: 62%; IR [12]: 72%
21 | COc1ccc(/C=C\c2cc(OC)c(OC)c(OC)c2)cc1N | – | 5.1 nM | –

Second part, led by results:

Row | IC50 [2] | SMILES | IC50 [1] | further results
22 | 5000 nM | COc1ccc(/C(C#N)=C\c2cc(OC)c(OC)c(OC)c2)cc1N | 235 nM | –
23 | > 20000 nM | COc1ccc(/C=C(\C#N)c2cc(OC)c(OC)c(OC)c2)cc1 | 63.7 nM | –
24 | 5000 nM | COc1ccc(/C=C(/C#N)c2cc(OC)c(OC)c(OC)c2)cc1[N+](=O)[O-] | 135 nM | –
25 | 10000 nM | COc1ccc(/C=C(/C#N)c2cc(OC)c(OC)c(OC)c2)cc1NC(C)=O | 18.3 nM | –
26 | > 20000 nM | COc1ccc(/C=C(\C#N)c2cc(OC)c(OC)c(OC)c2)cc1[N+](=O)[O-] | > 3000 nM | –
27 | 6000 nM | COc1cc(/C(C#N)=C\c2ccc(Cl)c(N)c2)cc(OC)c1OC | 58.1 nM | –
28 | 6000 nM | COc1ccc(/C=C(/C#N)c2cc(OC)c(OC)c(OC)c2)cc1 | 18 nM | –
29 | 3000 nM | COc1ccc(/C=C(/C(N)=O)c2cc(OC)c(OC)c(OC)c2)cc1N | 195 nM | –
30 | 10000 nM | COc1cc(/C(C#N)=C\c2ccc(C)c(N)c2)cc(OC)c1OC | 61.7 nM | –
31 | 7000 nM | COc1ccc(/C=C(/C#N)c2ccc(OC)c(OC)c2)cc1N | 8.1 nM | –
32 | > 20000 nM | COc1cc(/C(C#N)=C/c2ccc(C)c(N)c2)cc(OC)c1OC | 722 nM | –
33 | > 20000 nM | COc1ccc(/C=C(/C#N)c2cc(OC)c(OC)c(OC)c2)cn1 | 2370 nM | –
